From ChEMBL document CHEMBL5230177, “Inactivation of myostatin by photooxygenation using functionalized d-peptides” (RSC Med Chem, 2023) come the findings set out here.

Active and inactive are the calls of the source. The rule behind the calls is not given here.

Series [1] has as its target Growth/differentiation factor 8 (Homo sapiens) (UniProt O14793). The series is described as follows: Photo-oxygenation of human recombinant Myostatin expressed in Escherichia coli cells assessed as oxygen adduct formation in myostatin peak fragment 79-90 at 3 uM measured after photoirradiation for 30 mins using LED by MALDI-TOF-MS analysis. Summed up:
(§1)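 Myostatin stock (8 μM in 1 mM HCl) diluted to 1 μM in 10 mM phosphate, pH 7.4. Functionalized peptide (final 3 μM) or methylene blue (final 1 μM) added. Irradiated 30 min with 730 nm LED (14 mW) at room temperature. Then 50 mM DTT reduction (37 °C, 0.5 h), Lys-C digestion (1/20 w/w, 37 °C, 2.5 h), ZipTip desalting, MALDI-TOF MS of fragments.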

For series [2] the target is unchanged. The series is described as follows: Photo-oxygenation of human recombinant Myostatin expressed in Escherichia coli cells assessed as oxygen adduct formation in myostatin peak fragment 55-78 at 3 uM measured after photoirradiation for 30 mins using LED by MALDI-TOF-MS analysis. Summed up: as §1
For series [3] the target is unchanged. The series is described as follows: Photo-oxygenation of human recombinant Myostatin expressed in Escherichia coli cells assessed as oxygen adduct formation in myostatin peak fragment 40-54 at 3 uM measured after photoirradiation for 30 mins using LED by MALDI-TOF-MS analysis. A digest of the protocol: as §1
Series [4] addresses Amyloid-beta precursor protein (Homo sapiens) (UniProt P05067). The series is described as follows: Photo-oxygenation of human Amyloid beta (1 to 42) assessed as oxygen adduct formation at 3 uM measured after photoirradiation for 30 mins using LED by MALDI-TOF-MS analysis. Summed up:
(§2)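 Aβ1-42 formed in situ from isopeptide stock (250 μM in 0.1% TFA, ultracentrifuged), diluted to 20 μM in 10 mM phosphate, pH 7.4. Functionalized peptide (final 3 μM) or methylene blue (final 1 μM) added. Irradiated with 730 nm LED (14 mW, 3–5 cm) at room temperature. Reduced with 50 mM DTT (37 °C, 0.5 h), Lys-C digested (1/20 w/w, 37 °C, 2.5 h), desalted, analysed by MALDI-TOF MS.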

Series [5] has as its system HEK293. Briefly: Phototoxicity against human HEK293 cells assessed as reduction in cell viability at 3 uM photoirradiated for 30 mins using LED followed by incubation with compound for 24 hrs by WST-1 assay. The format is toxicity, cell-based. The settings on record: hek293, 24.5 h, time 1470 min. A digest of the protocol: (§3)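 HEK293 cells grown in DMEM with 10% FBS and non-essential amino acids at 37 °C, 5% CO2, seeded 2.0×10^4 cells/well. After 48 h, medium switched to serum- and phenol red-free DMEM containing 3 μM peptide or methylene blue. Cells irradiated with LED (λmax 730 nm, 30 min), then incubated 24 h. Viability read by WST-1; Student's t-test.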

The test system of series [6] is HEK293. Briefly: Cytotoxicity against human HEK293 cells assessed as reduction in cell viability at 3 uM incubated for 24 hrs by WST-1 assay. The format is toxicity, cell-based. The settings on record: hek293, 24 h.
Series [7] concerns the target T1, Growth/differentiation factor 8 (Homo sapiens, UniProt O14793).
T1 sequence (O14793 whole entry): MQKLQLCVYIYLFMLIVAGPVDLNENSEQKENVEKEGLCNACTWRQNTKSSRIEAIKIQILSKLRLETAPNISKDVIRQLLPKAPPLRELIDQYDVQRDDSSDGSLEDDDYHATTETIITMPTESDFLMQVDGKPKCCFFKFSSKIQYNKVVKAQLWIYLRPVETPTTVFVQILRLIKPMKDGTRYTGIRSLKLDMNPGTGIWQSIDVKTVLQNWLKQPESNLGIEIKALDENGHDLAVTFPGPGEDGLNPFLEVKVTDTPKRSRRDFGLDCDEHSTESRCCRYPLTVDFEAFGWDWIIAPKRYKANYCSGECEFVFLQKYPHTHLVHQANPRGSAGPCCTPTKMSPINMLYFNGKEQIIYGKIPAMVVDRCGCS
Briefly: Photo-oxygenation mediated inactivation of human recombinant Myostatin expressed in Escherichia coli cells photoirradiated for 30 mins using LED followed by incubation with luciferase reporter transfected HEK293 cells for 4 hrs by luciferase reporter gene assay. A digest of the protocol: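 Myostatin (1 μM in 10 mM phosphate, pH 7.4, with or without peptide) diluted in serum-free DMEM to 0.6 nM, irradiated at 730 nm for 30 min, then added to HEK293 cells. Cells were transfected 24 h with SBE-luc2P reporter plus TK-Renilla control, then held 8 h in serum/phenol red-free DMEM. Exposure 4 h, PBS wash, dual-luciferase read-out. Triplicate, mean ± s.d. (n = 3), Tukey's test.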

Series [8] concerns trypsin (Sus scrofa). The series is described as follows: Stability of the compound assessed as trypsin (porcine pancreas)-mediated drug degradation at 100 uM measured after 3 hrs by MALDI-TOF-MS analysis.
Series [9] concerns chymotrypsin (Bos taurus). Briefly: Stability of the compound assessed as chymotrypsin (bovine pancreas)-mediated drug degradation by measuring residual ratio at 100 uM measured after 1 hr by HPLC analysis.
Series [10] concerns chymotrypsin (Bos taurus). The series is described as follows: Stability of the compound assessed as chymotrypsin (bovine pancreas)-mediated drug degradation by measuring cleavage at Tyr7-Ser8 residue at 100 uM measured for 3 hrs by MALDI-TOF-MS analysis.
Series [11] relates to chymotrypsin (Bos taurus). The series is described as follows: Stability of the compound assessed as chymotrypsin (bovine pancreas)-mediated drug degradation by measuring cleavage at Leu21-Arg22 residue at 100 uM measured for 3 hrs by MALDI-TOF-MS analysis.
In series [12] the target is Growth/differentiation factor 8 (Homo sapiens) (UniProt O14793). Briefly: Inactivation of human recombinant Myostatin expressed in Escherichia coli cells at 300 nM incubated with luciferase reporter transfected HEK293 cells for 4 hrs by luciferase reporter gene assay.
Series [13] shares this target. Briefly: Photo-oxygenation of human recombinant Myostatin expressed in Escherichia coli cells assessed as oxygen adduct formation at 1 uM measured after photoirradiation for 30 mins using LED by MALDI-TOF-MS analysis. Summed up:
as §1

For series [14], the target named is Amyloid-beta precursor protein (Homo sapiens) (UniProt P05067). Briefly: Photo-oxygenation of human Amyloid beta (1 to 42) assessed as oxygen adduct formation at 1 uM measured after photoirradiation for 30 mins using LED by MALDI-TOF-MS analysis. A digest of the protocol: as §2
Chain of Amyloid-beta precursor protein (Homo sapiens) (P05067 whole entry): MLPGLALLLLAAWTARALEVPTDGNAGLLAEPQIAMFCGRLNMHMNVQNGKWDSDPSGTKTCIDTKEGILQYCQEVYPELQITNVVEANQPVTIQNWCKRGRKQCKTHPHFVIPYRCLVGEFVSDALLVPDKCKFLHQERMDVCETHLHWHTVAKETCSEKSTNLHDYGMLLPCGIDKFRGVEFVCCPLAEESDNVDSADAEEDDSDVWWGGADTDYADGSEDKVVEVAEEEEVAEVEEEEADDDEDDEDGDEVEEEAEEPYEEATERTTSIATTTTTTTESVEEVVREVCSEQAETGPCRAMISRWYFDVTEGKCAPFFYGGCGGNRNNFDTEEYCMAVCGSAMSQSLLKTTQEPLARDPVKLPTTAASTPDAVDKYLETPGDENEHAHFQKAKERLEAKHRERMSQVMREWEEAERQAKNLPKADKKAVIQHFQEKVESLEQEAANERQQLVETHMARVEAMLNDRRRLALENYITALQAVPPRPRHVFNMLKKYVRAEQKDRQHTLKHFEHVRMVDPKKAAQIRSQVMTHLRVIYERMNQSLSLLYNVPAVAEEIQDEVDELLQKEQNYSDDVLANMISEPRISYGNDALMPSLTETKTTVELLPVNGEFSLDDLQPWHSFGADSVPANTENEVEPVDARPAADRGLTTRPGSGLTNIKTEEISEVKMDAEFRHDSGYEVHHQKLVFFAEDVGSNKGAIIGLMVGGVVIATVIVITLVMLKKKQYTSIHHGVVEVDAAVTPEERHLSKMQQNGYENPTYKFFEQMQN
The nature of series [15]: Phototoxicity against human HEK293 cells assessed as cell viability at 3 uM photoirradiated for 30 mins using LED followed by incubation with compound for 24 hrs by WST-1 assay. Format: toxicity, cell-based. Particulars: time 1470 min, read-out: Activity. A digest of the protocol:
as §3

`CC[C@@H](C)[C@@H](NC(=O)[C@@H](CCCNC(=N)N)NC(=O)[C@@H](CCc1ccccc1)NC(=O)[C@H](NC(=O)[C@@H](CCCCN)NC(=O)[C@H](NC(=O)[C@@H](CCCNC(=N)N)NC(=O)[C@H](NC(=O)[C@@H](Cc1ccc2ccccc2c1)NC(=O)[C@@H](CCCNC(=N)N)NC(=O)[C@@H](Cc1cn(CCN2CCCc3cc(/C=C/C4=C(Br)C(/C=C/c5cc6c7c(c5)CCCN7CCC6)=[O+][B-](F)(C(F)(F)F)O4)ccc32)nn1)NC(=O)[C@H](NC(=O)[C@@H](CCCNC(=N)N)NC(=O)[C@H](N)CC(C)C)C1CCCCC1)[C@H](C)CC)C1CCCCC1)[C@H](C)CC)C(=O)N[C@H](Cc1ccc(O)cc1)C(=O)N[C@H](CCc1ccccc1)C(N)=O` (stereo not given in full): the result in series [1] and in [2] was Active. The result in series [3] and in series [4] was inactive. In addition, the Activity result in [5] is listed as “Non-Toxic”.
As to `CN(C)c1ccc2nc3ccc(N(C)C)cc3[s+]c2c1.[Cl-]` [METHYLENE BLUE ANHYDROUS], in series [6], the Activity entry is “Non-Toxic”.
Take `CC[C@@H](C)[C@@H](NC(=O)[C@@H](CCCNC(=N)N)NC(=O)[C@@H](CCc1ccccc1)NC(=O)[C@H](NC(=O)[C@@H](CCCCN)NC(=O)[C@H](NC(=O)[C@@H](Cc1cn(CCN2CCCc3cc(/C=C/C4=C(Br)C(/C=C/c5cc6c7c(c5)CCCN7CCC6)=[O+][B-](F)(C(F)(F)F)O4)ccc32)nn1)NC(=O)[C@H](NC(=O)[C@@H](Cc1ccc2ccccc2c1)NC(=O)[C@@H](CCCNC(=N)N)NC(=O)[C@@H](CCCCN)NC(=O)[C@H](NC(=O)[C@@H](CCCNC(=N)N)NC(=O)[C@H](N)CC(C)C)C1CCCCC1)[C@H](C)CC)C1CCCCC1)[C@H](C)CC)C(=O)N[C@H](Cc1ccc(O)cc1)C(=O)N[C@H](CCc1ccccc1)C(N)=O` (stereo not given in full): the result in series [1] and in series [2] was Active. The outcome in series [3] and in series [4] was inactive. Besides, the Activity entry in [5] is “Non-Toxic”.
Turning to `CC[C@H](C)[C@H](NC(=O)[C@H](C)NC(=O)[C@H](CCC(=O)O)NC(=O)[C@@H](NC(=O)[C@H](CCCNC(=N)N)NC(=O)[C@H](CO)NC(=O)[C@H](Cc1ccc(O)cc1)NC(=O)[C@H](CCCNC(=N)N)NC(=O)[C@@H](NC(=O)[C@H](CC(N)=O)NC(=O)[C@H](CCC(N)=O)NC(=O)[C@H](CCCNC(=N)N)NC(=O)CC(c1ccccc1)c1ccccc1)[C@@H](C)O)[C@@H](C)CC)C(=O)N[C@@H](CCCCN)C(=O)N[C@H](C(=O)N[C@@H](Cc1cn(CCN2CCCc3cc(/C=C/C4=C(Br)C(/C=C/c5cc6c7c(c5)CCCN7CCC6)=[O+][B-](F)(C(F)(F)F)O4)ccc32)nn1)C(=O)N[C@H](C(=O)N[C@@H](CC(C)C)C(=O)N[C@@H](CO)C(=O)N[C@@H](CCCCN)C(=O)N[C@@H](CC(C)C)C(=O)N[C@@H](CCCNC(=N)N)C(=O)N[C@@H](CC(C)C)C(=O)O)[C@@H](C)CC)[C@@H](C)CC` (stereo not given in full), in series [7], the IC50 stood at 2.1 nM. Besides, the Stability entry in series [8], in series [10] and in [11] was “Unstable” in each case. Further, in series [9], the fraction remaining at 1 h, 100 µM turned out to be 13%.
With `CC[C@@H](C)[C@@H](NC(=O)[C@@H](CCCNC(=N)N)NC(=O)[C@@H](CCc1ccccc1)NC(=O)[C@H](NC(=O)[C@@H](CCCCN)NC(=O)[C@H](NC(=O)[C@@H](CCCNC(=N)N)NC(=O)[C@H](NC(=O)[C@@H](Cc1ccc2ccccc2c1)NC(=O)[C@@H](CCCNC(=N)N)NC(=O)[C@@H](CCCCN)NC(=O)[C@H](NC(=O)[C@@H](CCCNC(=N)N)NC(=O)[C@H](N)CC(C)C)C1CCCCC1)[C@H](C)CC)C1CCCCC1)[C@H](C)CC)C(=O)N[C@H](Cc1ccc(O)cc1)C(=O)N[C@H](CCc1ccccc1)C(N)=O`, the inhibition entry in series [12] was “Active”.
With `CC[C@@H](C)[C@@H](NC(=O)[C@@H](CCCNC(=N)N)NC(=O)[C@@H](CCc1ccccc1)NC(=O)[C@H](NC(=O)[C@@H](CCCCN)NC(=O)[C@H](NC(=O)[C@@H](CCCNC(=N)N)NC(=O)[C@H](NC(=O)[C@@H](Cc1ccc2ccccc2c1)NC(=O)[C@@H](CCCNC(=N)N)NC(=O)[C@@H](CCCCN)NC(=O)[C@H](NC(=O)[C@@H](CCCNC(=N)N)NC(=O)[C@H](N)CC(C)C)C1CCCCC1)[C@H](C)CC)C1CCCCC1)[C@H](C)CC)C(=O)N[C@H](Cc1ccc(O)cc1)C(=O)N[C@H](Cc1cn(CCN2CCCc3cc(/C=C/C4=C(Br)C(/C=C/c5cc6c7c(c5)CCCN7CCC6)=[O+][B-](F)(C(F)(F)F)O4)ccc32)nn1)C(N)=O` (stereo not given in full), the result in series [1] and in [2] was Active. The result in [3] and in series [4] was inactive. Further, in series [5], the Activity entry is reported as “Non-Toxic”.
For `CC[C@@H](C)[C@@H](NC(=O)[C@@H](Cc1cn(CCN2CCCc3cc(/C=C/C4=C(Br)C(/C=C/c5cc6c7c(c5)CCCN7CCC6)=[O+][B-](F)(C(F)(F)F)O4)ccc32)nn1)NC(=O)[C@@H](CCc1ccccc1)NC(=O)[C@H](NC(=O)[C@@H](CCCCN)NC(=O)[C@H](NC(=O)[C@@H](CCCNC(=N)N)NC(=O)[C@H](NC(=O)[C@@H](Cc1ccc2ccccc2c1)NC(=O)[C@@H](CCCNC(=N)N)NC(=O)[C@@H](CCCCN)NC(=O)[C@H](NC(=O)[C@@H](CCCNC(=N)N)NC(=O)[C@H](N)CC(C)C)C1CCCCC1)[C@H](C)CC)C1CCCCC1)[C@H](C)CC)C(=O)N[C@H](Cc1ccc(O)cc1)C(=O)N[C@H](CCc1ccccc1)C(N)=O` (stereo not given in full), the result in [1] and in series [2] was Active. Also, the outcome in series [3] and in series [4] was inactive. Moreover, in series [5], the Activity result is on record as “Non-Toxic”.
With `CN(C)c1ccc2nc3ccc(=[N+](C)C)cc-3sc2c1` [METHYLENE BLUE ANHYDROUS], the outcome in series [13] and in series [14] was Active. In [15], the viability at 24.5 h, 3 µM amounted to 21%.
